# Assay outcomes as filed in PubChem BioAssay.
# mIAP activ: mouse IAP activation; muIAP, CDP-Star luminescence, 30 min; hits give high values; 1 = vehicle-only enzyme signal, 0 = enzyme-free wells; activation factor at 10 µM; 0.24% of 330,000 active;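 active = activation factor of at least 2 at 20 µM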
#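 also added = chemiluminescent substrate CDP-Star | test system = mouse IAP enzyme | signal = chemiluminescence readout | compound = DMSO-dissolved test compounds | incubation = 30 min at room temperature | benchmarks = DMSO wells, no-enzyme wells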
# bIAP act: increases bovine intestinal alkaline phosphatase activity; purified bovine IAP, CDP-star luminescence, 30 min; hits give high values; fold of DMSO-control signal, blank-subtracted; AID 1016; activation factor at 20 µM; 0.17% of 200,000 active;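 active = activation factor of 2 or more at 20 µM, a signal rise over negative controls twice the positive control's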
# hIAP inh: blocks human intestinal alkaline phosphatase | purified IAP, CDP-Star luminescence, 30 min | inhibition, % at 10 µM | 0.12% of 330,000 active | P09923;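 active = inhibition reaching a set limit with compound at 10 µM in the primary screen, cut at about 35% in these data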;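 also: plate controls were DMSO wells with enzyme for no effect and no-enzyme buffer wells for full effect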
# Target sequence (P09923 whole entry, looked up): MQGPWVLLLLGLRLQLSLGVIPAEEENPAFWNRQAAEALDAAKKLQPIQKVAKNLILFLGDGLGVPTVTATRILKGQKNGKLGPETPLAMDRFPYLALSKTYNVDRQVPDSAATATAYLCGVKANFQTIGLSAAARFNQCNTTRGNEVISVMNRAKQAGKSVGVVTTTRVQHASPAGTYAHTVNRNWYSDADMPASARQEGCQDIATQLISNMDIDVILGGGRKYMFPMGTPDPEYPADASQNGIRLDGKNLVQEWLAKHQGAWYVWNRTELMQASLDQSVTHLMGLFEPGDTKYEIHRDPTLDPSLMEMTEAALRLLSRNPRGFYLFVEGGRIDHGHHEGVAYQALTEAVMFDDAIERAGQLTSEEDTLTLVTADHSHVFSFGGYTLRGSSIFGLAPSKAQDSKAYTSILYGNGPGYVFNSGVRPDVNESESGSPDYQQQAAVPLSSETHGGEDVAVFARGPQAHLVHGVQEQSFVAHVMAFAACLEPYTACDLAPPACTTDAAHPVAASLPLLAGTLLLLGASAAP
# bIAP inhibitor: intestinal alkaline phosphatase (bovine) inhibition; purified bovine IAP, CDP-star luminescence, 30 min; inhibition, % at 20 µM; 190,000 tested, under 10 active;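 active = over 50% inhibition of intestinal alkaline phosphatase at 20 µM in the single-dose screen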
#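 Assay system – bovine IAP enzyme · Quantity – bovine IAP at 1/65,000,000 final dilution · Detection – CDP-star luminescence signal · Times – 30 min reaction at room temperature · Also added – CDP-star substrate at 30 µM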
# hIAP act: increases human intestinal alkaline phosphatase activity; 0.16% of 330,000 active; purified human IAP, CDP-Star luminescence, 30 min; hits give high values; 1 = vehicle-only enzyme, 0 = enzyme-free background; activation factor at 10 µM; P09923;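 active = activation factor of the enzyme at least 2-fold when tested at 20 µM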
# mIAP block: mouse IAP inhibition. purified mouse IAP, CDP-Star luminescence, 30 min. inhibition, % at 10 µM. 0.2% of 330,000 active. AID 2806;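 active = inhibition of at least 40% at 10 µM in the primary screen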;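 also: plate controls were DMSO with enzyme for no effect and no enzyme wells for full effect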
# An asterisk follows results filed as active; / = no result given. Most compounds without a hit are left out; they make up all but 0.79% or so of the library.
SMILES,mIAP activ,bIAP act,hIAP inh,bIAP inhibitor,hIAP act,mIAP block
C[C@H](NC(=O)c1ccco1)C(=O)OCC(=O)N1CC(=O)Nc2ccccc21,1,/,-15,/,1.2,-2
CN(CC(=O)Nc1ccc(Cl)cc1)C(=O)CNC(=O)c1ccc(Br)o1,0.99,/,14,/,0.86,1
CC(C)(C)c1ccc(/C=N/N2C(=O)CSC2=S)cc1,0.8,/,-20,/,1.2,20
COCCNC(=O)C(c1ccc(C)cc1)N(C(=O)C(=O)NC1CCCC1)c1ccc2c(c1)OCCO2 (stereo unspecified),1,1.1,-3,-12,1,-2
Cn1c(=O)[nH]c(=O)c2c1nc(NCCCn1ccnc1)n2Cc1ccccc1,1.1,2.5*,-23,-148,1.2,-11
O=C(OCCCOC(=O)c1ccc(O)cc1)c1ccc(O)cc1,0.97,/,-5,/,1.1,3
O=C(O)CCCN1C(=O)/C(=C\c2ccco2)SC1=S,/,0.9,/,6,/,/
Cc1ccc(NC(=O)NCCN2CCCCC2)cc1C,1.3,/,19,/,0.81,-29
CN(C)S(=O)(=O)c1cccc(NC(=S)NC23CC4CC(CC(C4)C2)C3)c1,2.7*,/,-14,/,1.1,-174
S=C(NCCNCc1ccccc1)NC1CCCCC1,2.1*,0.9,-10,5,1.1,-109
CC(NC(=O)NC1CCCCC1)C(c1cccs1)N1CCN(Cc2ccccc2)CC1 (stereo unspecified),1.6,3.4*,11,-240,0.89,-63
Cc1ccc(N/C(N)=N/c2nc(CSc3nnc(C)s3)cc(=O)[nH]2)c(C)c1,1.1,2.1*,-67,-111,1.7,-8
NC1=NC2(CCCCC2)N=C(Nc2ccc(F)cc2F)N1,0.99,1.3,12,-26,0.88,1
C[C@H](CO)N1C[C@H](C)[C@@H](CN(C)C(=O)Nc2ccc3c(c2)OCO3)Oc2ccc(NC(=O)NC3CCCCC3)cc2C1=O,2.3*,/,4,/,0.96,-129
CCOc1ccc(C2Nc3ccc4ccccc4c3-c3c2c(=O)oc2ccccc32)cc1 (stereo unspecified),0.98,1.7,1,-70,0.99,2
COC(=O)Nc1ccc(S(=O)(=O)Nc2ccc(O)cc2)cc1,0.88,2.4*,-5,-142,1.1,12
O=C(NCc1cccc2ccccc12)Nc1ccccc1,2*,0.9,-13,6,1.1,-100
CC(C)(C)OC(=O)N1CCN(C(=O)c2[nH]cnc2C(=O)N[C@@H](Cc2ccccc2)C(=O)OCc2ccccc2)CC1,0.87,/,-33,/,1.3,13
CCCC(=O)OCCNc1cc(Sc2nc3ccccc3[nH]2)c2nonc2c1[N+](=O)[O-],0.88,3.5*,12,-251,0.88,12
CCCCC(=O)NC(=S)Nc1ccccc1C(=O)Nc1ccccc1,0.95,1,-1,4,1,5
C[C@@H]1CN([C@H](C)CO)C(=O)c2cc(NC(=O)Nc3ccc(F)cc3)ccc2O[C@H]1CN(C)C(=O)Nc1ccc(C(F)(F)F)cc1,2*,/,-7,/,1.1,-103
CCCN1C2CCCC1CC(NC(=S)Nc1cccc(C)c1)C2 (stereo unspecified),1.3,0.9,-35,5,1.3,-26
O=C(Nc1ccncc1)Nc1cccc(Cl)c1Cl,1.7,/,-25,/,1.3,-73
O=C(Nc1ccc(F)cc1)Nc1ccccc1N1CCCCC1,2.6*,/,-11,/,1.1,-161
CC(Cc1cccs1)NC(=O)Nc1ccc(Cl)cc1 (stereo unspecified),2.3*,0.8,-12,16,1.1,-130
SMILES,mIAP activ,bIAP act,hIAP inh,bIAP inhibitor,hIAP act,mIAP block
S=C(Nc1ccc(Br)cc1)NC1CCCCC1,2.5*,1.1,1,-11,0.99,-150
CC(C)NC(=O)c1ccc2c(c1)N(CC(=O)N1CCCCC1)C(=O)C(C)(C)O2,0.96,/,-2,/,1,4
CCCCc1ccc(NC(=S)NCc2ccc(OC)cc2)cc1,2.5*,1,-11,1,1.1,-155
CC(Cc1cccs1)NC(=O)Nc1ccc(Cl)c(Cl)c1 (stereo unspecified),4*,0.5,0,/,1,-301
COC(=O)C1=C(C)NC(=O)NC1c1ccc(N2CCC(c3ccccc3)=N2)cc1 (stereo unspecified),2.2*,1,-21,-2,1.2,-119
CCN(CC)S(=O)(=O)c1cccc(NC(=O)CC2CCCC2)c1,1,/,-7,/,1.1,-2
COc1ccc(C=NNc2ccc([N+](=O)[O-])cc2S(=O)(=O)Nc2ccccc2C(=O)O)cc1OC,0.58,/,9,/,0.91,42*
CC(NC=O)c1nc2ccccc2n1CCc1ccccc1 (stereo unspecified),0.88,/,-22,/,1.2,12
N#Cc1c(NC(=O)CSc2ncnc3sccc23)oc(-c2ccco2)c1-c1ccco1,0.3,1,12,-2,0.88,70*
O=C(Cc1ccc(S(=O)(=O)N2CCOCC2)s1)NCCOc1ccccc1,1,/,-19,/,1.2,-3
Cc1ccc(NC(=O)NCCCc2ccccc2)cc1,2.2*,0.7,4,27,0.96,-117
COC(=O)[C@H](CC(C)C)NC(=O)Cn1cnc2c(SC)nc(N)nc21,1,/,-13,/,1.1,-2
S=C(Nc1ccc(Nc2ccccc2)cc1)NC1CCCCCC1,1.2,0.9,-3,11,1,-19
COc1ccc2nc(SCC(=O)N(C)CC(=O)Nc3ccc(F)cc3)[nH]c2c1,0.99,/,19,/,0.81,1
Cc1ccc(S(=O)(=O)N(CC(=O)Nc2cccc(N(C)S(C)(=O)=O)c2)c2ccc(Cl)c(Cl)c2)cc1,2.6*,1.4,-14,-36,1.1,-158
CC1(C)Cc2c(sc3[nH]c(=S)n(Cc4ccco4)c(=O)c23)CO1,0.77,1,10,4,0.9,23
Cc1ccc(NC(=O)C2CCN(S(=O)(=O)c3ccc4c(c3)NC(=O)C(C)S4)CC2)cc1Cl (stereo unspecified),2.4*,/,-53,/,1.5,-137
O=C(Nc1cccc(Cl)c1)Nc1cc(S(=O)(=O)N2CCOCC2)ccc1N1CCCC1,3.7*,1,-18,-2,1.2,-272
CN1C2=C(C(=O)CC(C)(C)C2)C(c2cccs2)C2=C1CC(C)(C)CC2=O,0.97,/,-15,/,1.1,3
C[C@@H]1CN([C@H](C)CO)C(=O)c2cc(NC(=O)Nc3ccc(C(F)(F)F)cc3)ccc2O[C@H]1CN(C)S(=O)(=O)c1cccs1,1.7,/,0,/,1,-69
CC(=O)c1cccc(NC(=O)N2C3CCC2CC(NC(=O)C2CC2)C3)c1 (stereo unspecified),1.1,1,-4,4,1,-8
COc1ccc(C2=NOC(Cn3nc(-c4ccccc4)cc3C(=O)NCc3ccccc3OC)C2)cc1 (stereo unspecified),2.1*,/,0,/,1,-107
CC(=O)c1cccc(NC(=O)NC2CCCCCCC2)c1,1.2,/,-23,/,1.2,-18
